Results: ChEMBL document CHEMBL1777677, “Synthesis of chromone carboxamide derivatives with antioxidative and calpain inhibitory properties” (Eur J Med Chem, 2011)

Tests used:
[1] = Inhibition of human erythrocyte calpain using Suc-Leu-Tyr-AMC substrate after 30 mins by spectrofluorimetry
How it was run: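 Human erythrocyte calpain I, 34 nM stock added to start, with Suc-Leu-Tyr-AMC, NaCl and CaCl2 in 50 mM Tris–HCl pH 7.5, 1 mM DTT; DMSO ≤1% final. After 30 min at rt, AMC fluorescence read (ex 380/em 460 nm) against calpain-free blank. IC50 from percent inhibition across concentrations; means ± SD, three independent experiments.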

Liver = assay: Antioxidant activity in rat liver homogenates assessed as inhibition of iron-ascorbic acid mix-induced lipid peroxidation after 30 mins by TBARS assay; format: functional, tissue-based; conditions: 0.5 h
How it was run: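 Rat liver homogenate (11 mg protein/ml, Bradford vs BSA) incubated with 10 µM […], 0.4 mM ascorbic acid and graded compound concentrations in 50 mM Tris–HCl pH 7.5, 37 °C for 30 min. Stopped with TBA–TCA reagent containing HCl and BHT, heated 95 °C 30 min, centrifuged, supernatant A535 read. IC50 from three independent experiments, means ± SD.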

[2] = test system: Radical scavenging activity; assay: Antioxidant activity assessed as DPPH free radical scavenging activity after 30 mins; format: functional
How it was run: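 Test samples in ethanol mixed with 100 µM ethanolic DPPH, incubated 37 °C for 30 min; absorbance read at 515 nm. Percent inhibition taken against ethanol-treated controls; IC50 is the concentration scavenging 50% of DPPH radicals. Means ± SD of three independent experiments.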

Structure (SMILES)	IC50 [1] [nM]	IC50 (Liver) [nM]	IC50 [2] [nM]
COc1ccc2c(=O)c(C)c(C(=O)N[C@@H](Cc3ccccc3)C(=O)C(N)=O)oc2c1	120		
COc1cc2oc(C(=O)N[C@@H](Cc3ccccc3)C(=O)C(=O)NCc3ccccc3)c(C)c(=O)c2cc1O	110		
Cc1c(C(=O)N[C@@H](Cc2ccccc2)C(=O)C(=O)NCc2ccccc2)oc2cc(O)c(O)cc2c1=O	280	48700	26500
Cc1c(C(=O)N[C@@H](Cc2ccccc2)C(=O)C(=O)NCc2ccccc2)oc2cc(O)ccc2c1=O	130		
COc1ccc(CCNC(=O)C(=O)[C@H](Cc2ccccc2)NC(=O)c2oc3cc(O)ccc3c(=O)c2C)cc1	90		
O=C1O[C@H]([C@@H](O)CO)C(O)=C1O [ASCORBIC ACID]		> 100000	30800

Further compounds by falling IC50 [1], results first:

IC50 [1] [nM]	IC50 (Liver) [nM]	IC50 [2] [nM]	Structure (SMILES)
1290	52500	41400	COc1ccc(CCNC(=O)C(=O)[C@H](Cc2ccccc2)NC(=O)c2oc3cc(O)c(O)cc3c(=O)c2C)cc1
430			COc1ccc2c(=O)c(C)c(C(=O)N[C@@H](Cc3ccccc3)C(=O)C(=O)NCc3ccccc3)oc2c1
270			COc1ccc(CCNC(=O)C(=O)[C@H](Cc2ccccc2)NC(=O)c2oc3cc(OC)c(OC)cc3c(=O)c2C)cc1
230			COc1ccc(CCNC(=O)C(=O)[C@H](Cc2ccccc2)NC(=O)c2oc3cc(OC)ccc3c(=O)c2C)cc1
190			COc1cc2oc(C(=O)N[C@@H](Cc3ccccc3)C(=O)C(=O)NCc3ccccc3)c(C)c(=O)c2cc1OC
100			COc1ccc(CCNC(=O)C(=O)[C@H](Cc2ccccc2)NC(=O)c2oc3cc(OC)c(O)cc3c(=O)c2C)cc1
90			COc1cc2oc(C(=O)N[C@@H](Cc3ccccc3)C(=O)C(N)=O)c(C)c(=O)c2cc1OC
70	> 100000	> 100000	Cc1c(C(=O)N[C@@H](Cc2ccccc2)C(=O)C(N)=O)oc2ccccc2c1=O
